Experimental data as given in publication PMC4203308 (Biomacromolecules, 2013).
In brackets after ≈: the same amount, converted by molar mass. Several values for one entry are separate records, joined by “and”; a condition that tells them apart may be missing. Identical values can stand only once. Where no end group is shown, it is not given here.

What was measured:
S aureus (25923) = assay: microbe, parasite or virus in culture; assay type: cell-based, Staphylococcus aureus; settings: for Antimicrobial activity (MIC): 25923, 20 h
S. aureus (29213) = assay: microbe, parasite or virus in culture; assay type: cell-based, Staphylococcus aureus; settings: for Antimicrobial activity (MIC): 29213, 20 h
S. Epidermidis (35984) = assay: microbe, parasite or virus in culture; assay type: cell-based; settings: for Antimicrobial activity (MIC): 35984, 20 h
in vitro [1] = assay type: cell-based; settings: human
in vitro [2] = assay type: in vitro ADME
Peptide aggregation = assay type: physicochemical
[3] = system: human lung carcinoma A549 cells; assay: Kinetics of peptide-induced cell membrane damage, LIVE/DEAD kit; assay type: cell-based; settings: LIVE/DEAD dye staining, 120 minutes of incubation
Method in brief: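 A549 cells (freshly trypsinized) seeded at 2 × 10⁴ cells/well in collagen-coated glass chambers, grown overnight in F12K/10% FBS at 37 °C, 5% CO₂. Cells were PBS-washed three times and stained with LIVE/DEAD for 15 min. Test compound was added at a final 10 µM, and confocal images were taken over time (ex 488 nm; em 505–530 nm live, 560 nm dead). Membrane integrity was taken as % green of total green+red pixels.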

[4] = system: Staphylococcus aureus (ATCC 25923); assay: Co-culture of bacteria and mammalian cells: effect on bacteria; assay type: cell-based; settings: A549 monolayer + S. aureus (25923), 20 µM peptide, 6 hours
[5] = Staphylococcus aureus, 20 h, read-out: Antimicrobial activity (MIC)

Row | Compound | MIC (S aureus (25923); [5]) [µg/mL] | MIC (S. aureus (29213); [5]) [µg/mL] | MIC (S. Epidermidis (35984); Staphylococcus epidermidis, 20 h, read-out: Antimicrobial activity (MIC)) [µg/mL] | Antimicrobial activity (MIC) (S aureus (25923)) [µg/mL] | Antimicrobial activity (MIC) (S. aureus (29213)) [µg/mL] | Antimicrobial activity (MIC) (S. Epidermidis (35984)) [µg/mL] | IC50 at 2 h (in vitro [1]) [µM] | estimated half-life in human sera (in vitro [2]) [h] | remaining at 5 h, 10 µM (in vitro [2]; human, serum) [%] | Size of peptide aggregates (Nanosizer) (Peptide aggregation; PBS pH 7.4, 37 °C, long (> 4–6 hours / overnight) incubation, Zeta nanosizer) | Aggregate formation at acidic pH (in words) (Peptide aggregation; acidic pH, even very high peptide concentrations and long incubation) | Fraction of peptide in solution existing as aggregates (Peptide aggregation; after overnight incubation, PBS pH 7.4, DLS and congo red) | Time for aggregates to dissolve completely at pH 5.5 (Peptide aggregation; solution pH adjusted from physiological pH to pH=5.5 with HCl) [minutes] | Cell lysis reached [3] [%] | Effect on S. aureus in co-culture (in words) [4]
1 | CC1(C)S[C@@H]2[C@H](NC(=O)Cc3ccccc3)C(=O)N2[C@H]1C(=O)O [Penicillin G] | 1 (≈ 2.99 µM) | 16 (≈ 47.8 µM) | 4 (≈ 12 µM) |  |  |  |  |  |  |  |  |  |  |  | 
2 | FLGALFKALSKLL [PTP-7] |  |  |  | 4 | 8 | 8 | 9 |  |  |  |  |  |  |  | 
3 | FLGALFRALSRLL [CL-1] |  |  |  | 8 | 8 | 4 |  | 8 to 9 | > 95 | > 2.0 µm and 2.5 µm | unable to form aggregates at acidic pH | 90–95% and ~95% | < 30 | < 100 | only S. aureus were selectively killed
